Laboratory results taken from ChEMBL document CHEMBL3813688, “Synthesis, antitumor activity and mechanism of action of novel 1,3-thiazole derivatives containing hydrazide-hydrazone and carboxamide moiety” (Bioorg Med Chem Lett, 2016).
≈ marks a conversion by molar mass, not a printed value.

Tests used:
Assay type in all cases: functional, cell-based
A549 = assay: Cytotoxicity against human A549 cells assessed as cell growth inhibition after 72 hrs by MTT assay; conditions: A549, 72 h
Outline: (§1)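 MTT growth assay in human cancer lines (MCF-7, HepG2, BGC-823, HeLa, A549), 72 h after treatment; 5-fluorouracil as reference. IC50 (μg/mL) taken as concentration giving 50% growth inhibition versus untreated control.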

[1] = Cytotoxicity against human BCG823 cells assessed as cell growth inhibition after 72 hrs by MTT assay; conditions: BCG823, 72 h; outline: as §1
HepG2 = assay: Cytotoxicity against human HepG2 cells assessed as cell growth inhibition after 72 hrs by MTT assay; conditions: HepG2, 72 h; outline: as §1
MCF7 = assay: Cytotoxicity against human MCF7 cells assessed as cell growth inhibition after 72 hrs by MTT assay; conditions: MCF7, 72 h; outline: as §1
HeLa = assay: Cytotoxicity against human HeLa cells assessed as cell growth inhibition after 72 hrs by MTT assay; outline: as §1

Compound | IC50 (A549) [µg/mL] | IC50 [1] [µg/mL] | IC50 (HepG2) [µg/mL] | IC50 (MCF7) [µg/mL] | IC50 (HeLa) [µg/mL]
CN(C(=O)NC(=O)c1ccccc1)c1nc(C(F)(F)F)c(C(=O)N/N=C/c2cccc([N+](=O)[O-])c2)s1 | 20.7 (≈ 39.7 µM) | 13.6 (≈ 26.1 µM) | 14.3 (≈ 27.5 µM) | 15.4 (≈ 29.6 µM) | 11.2 (≈ 21.6 µM)
Cc1nc(N(C)C(=O)NC(=O)c2c(F)cccc2F)sc1C(=O)N/N=C/c1ccc(Cl)cc1Cl |  |  | 70 (≈ 133 µM) |  | 
Cc1nc(N(C)C(=O)NC(=O)c2c(F)cccc2F)sc1C(=O)N/N=C/c1ccccc1Cl |  |  | > 100 |  | 
Cc1nc(N(C)C(=O)NC(=O)c2c(F)cccc2F)sc1C(=O)N/N=C/c1ccc(C(F)(F)F)cc1 | 60.4 (≈ 115 µM) | 65.5 (≈ 125 µM) | > 100 | 30.6 (≈ 58.2 µM) | 40.5 (≈ 77.2 µM)
Cc1nc(N(C)C(=O)NC(=O)c2c(F)cccc2F)sc1C(=O)N/N=C/c1cc(C(F)(F)F)cc(C(F)(F)F)c1 | 13 (≈ 21.9 µM) | 14.1 (≈ 23.7 µM) | 11.4 (≈ 19.1 µM) | 11.6 (≈ 19.6 µM) | 12.2 (≈ 20.6 µM)
CN(C(=O)NC(=O)c1c(F)cccc1F)c1nc(C(F)(F)F)c(C(=O)N/N=C/c2ccc(C(F)(F)F)cc2)s1 | 40.1 (≈ 69.2 µM) | 34.9 (≈ 60.2 µM) | 49.6 (≈ 85.6 µM) | 35.3 (≈ 61 µM) | 30.6 (≈ 52.8 µM)
CN(C(=O)NC(=O)c1c(F)cccc1F)c1nc(C(F)(F)F)c(C(=O)N/N=C/c2cc(C(F)(F)F)cc(C(F)(F)F)c2)s1 | 17.3 (≈ 26.7 µM) | 5.28 (≈ 8.16 µM) | 6.28 (≈ 9.7 µM) | 6.85 (≈ 10.6 µM) | 5.62 (≈ 8.68 µM)
Cc1nc(N(C)C(=O)NC(=O)c2c(F)cccc2F)sc1C(=O)N/N=C/c1ccccc1F |  |  | > 100 |  | 
CN(C(=O)NC(=O)c1ccccc1[N+](=O)[O-])c1nc(C(F)(F)F)c(C(=O)N/N=C/c2ccc([N+](=O)[O-])cc2)s1 | 17.6 (≈ 31.2 µM) | 15.7 (≈ 27.7 µM) | 25.2 (≈ 44.6 µM) | 21.2 (≈ 37.5 µM) | 18.4 (≈ 32.6 µM)
CN(C(=O)NC(=O)c1ccc(F)c(F)c1)c1nc(C(F)(F)F)c(C(=O)N/N=C/c2ccccc2C(F)(F)F)s1 | 6.96 (≈ 12 µM) | 3.66 (≈ 6.32 µM) | 10.4 (≈ 17.9 µM) | 8.21 (≈ 14.2 µM) | 9.24 (≈ 15.9 µM)
CN(C(=O)NC(=O)c1ccc(C(F)(F)F)cc1)c1nc(C(F)(F)F)c(C(=O)N/N=C/c2ccc(C(F)(F)F)cc2)s1 | > 100 | > 100 | > 100 | > 100 | > 100
CN(C(=O)NC(=O)c1ccc([N+](=O)[O-])cc1)c1nc(C(F)(F)F)c(C(=O)N/N=C/c2ccc([N+](=O)[O-])cc2)s1 | 8.98 (≈ 15.9 µM) | 7.45 (≈ 13.2 µM) | 12.3 (≈ 21.8 µM) | 9.24 (≈ 16.3 µM) | 8.42 (≈ 14.9 µM)
CN(C(=O)NC(=O)c1ccccc1F)c1nc(C(F)(F)F)c(C(=O)N/N=C/c2cc(C(F)(F)F)cc(C(F)(F)F)c2)s1 | 5.43 (≈ 8.63 µM) | 4.23 (≈ 6.72 µM) | 4.47 (≈ 7.1 µM) | 6.16 (≈ 9.79 µM) | 4.98 (≈ 7.91 µM)
CN(C(=O)NC(=O)c1ccccc1F)c1nc(C(F)(F)F)c(C(=O)N/N=C/c2cccc(C(F)(F)F)c2)s1 | 19.4 (≈ 34.6 µM) | 16.3 (≈ 29.1 µM) | 20.3 (≈ 36.2 µM) | 20.5 (≈ 36.6 µM) | 19.1 (≈ 34.1 µM)
CN(C(=O)NC(=O)c1cccc([N+](=O)[O-])c1)c1nc(C(F)(F)F)c(C(=O)N/N=C/c2ccccc2C(F)(F)F)s1 | 5.45 (≈ 9.26 µM) | 3.97 (≈ 6.75 µM) | 4.8 (≈ 8.16 µM) | 4.73 (≈ 8.04 µM) | 4.15 (≈ 7.05 µM)
Cc1nc(N(C)C(=O)NC(=O)c2c(F)cccc2F)sc1C(=O)N/N=C/c1cccc(C(F)(F)F)c1 | 30.3 (≈ 57.7 µM) | 32.6 (≈ 62.1 µM) | 31.6 (≈ 60.1 µM) | 28.1 (≈ 53.6 µM) | 26.8 (≈ 51 µM)
Cc1nc(N(C)C(=O)NC(=O)c2c(F)cccc2F)sc1C(=O)N/N=C/c1ccc(Cl)cc1 |  |  | > 100 |  | 
Cc1nc(N(C)C(=O)NC(=O)c2ccc(Cl)cc2Cl)sc1C(=O)N/N=C/c1ccc(C(F)(F)F)cc1 | 30.2 (≈ 54.1 µM) | 38 (≈ 68 µM) | > 100 | 24.5 (≈ 43.9 µM) | 20.3 (≈ 36.4 µM)

Compound | IC50 (A549) [µg/mL] | IC50 [1] [µg/mL] | IC50 (HepG2) [µg/mL] | IC50 (MCF7) [µg/mL] | IC50 (HeLa) [µg/mL]
CN(C(=O)NC(=O)c1c(F)cccc1F)c1nc(C(F)(F)F)c(C(=O)N/N=C/c2cccc(C(F)(F)F)c2)s1 | 27.6 (≈ 47.6 µM) | 25.9 (≈ 44.6 µM) | 27.9 (≈ 48.1 µM) | 21.8 (≈ 37.6 µM) | 21.6 (≈ 37.3 µM)
Cc1nc(N(C)C(=O)NC(=O)c2c(F)cccc2F)sc1C(=O)N/N=C/c1ccccc1 |  |  | 54.3 (≈ 119 µM) |  | 
CN(C(=O)NC(=O)c1ccc(Cl)cc1Cl)c1nc(C(F)(F)F)c(C(=O)N/N=C/c2ccccc2C(F)(F)F)s1 | 15.3 (≈ 25 µM) | 5.73 (≈ 9.36 µM) | 10.7 (≈ 17.4 µM) | 9.12 (≈ 14.9 µM) | 9 (≈ 14.7 µM)
CN(C(=O)NC(=O)c1ccc(C(F)(F)F)cc1)c1nc(C(F)(F)F)c(C(=O)N/N=C/c2cc(C(F)(F)F)cc(C(F)(F)F)c2)s1 | 5.9 (≈ 8.68 µM) | 1.77 (≈ 2.61 µM) | 8.35 (≈ 12.3 µM) | 7.37 (≈ 10.8 µM) | 5.78 (≈ 8.51 µM)
CN(C(=O)NC(=O)c1cccc(C(F)(F)F)c1)c1nc(C(F)(F)F)c(C(=O)N/N=C/c2ccccc2C(F)(F)F)s1 | 12.1 (≈ 19.8 µM) | 7.29 (≈ 11.9 µM) | 10.4 (≈ 17 µM) | 7.69 (≈ 12.6 µM) | 7.37 (≈ 12.1 µM)
CN(C(=O)NC(=O)c1ccc(F)c(F)c1)c1nc(C(F)(F)F)c(C(=O)N/N=C/c2ccc([N+](=O)[O-])cc2)s1 | 5.78 (≈ 10.4 µM) | 2.99 (≈ 5.37 µM) | 6.23 (≈ 11.2 µM) | 4.81 (≈ 8.64 µM) | 5.08 (≈ 9.13 µM)
CN(C(=O)NC(=O)c1cccc(C(F)(F)F)c1)c1nc(C(F)(F)F)c(C(=O)N/N=C/c2cccc(C(F)(F)F)c2)s1 | 8.16 (≈ 13.3 µM) | 4.6 (≈ 7.52 µM) | 5.79 (≈ 9.47 µM) | 3.7 (≈ 6.05 µM) | 4.81 (≈ 7.87 µM)
CN(C(=O)NC(=O)c1cccc(C(F)(F)F)c1)c1nc(C(F)(F)F)c(C(=O)N/N=C/c2ccc(C(F)(F)F)cc2)s1 | 6.2 (≈ 10.1 µM) | 4.22 (≈ 6.9 µM) | 7.71 (≈ 12.6 µM) | 6.5 (≈ 10.6 µM) | 7.35 (≈ 12 µM)
CN(C(=O)NC(=O)c1ccc(Cl)cc1Cl)c1nc(C(F)(F)F)c(C(=O)N/N=C/c2cc(C(F)(F)F)cc(C(F)(F)F)c2)s1 | > 100 | > 100 | > 100 | > 100 | > 100
CN(C(=O)NC(=O)c1c(Cl)cccc1Cl)c1nc(C(F)(F)F)c(C(=O)N/N=C/c2ccccc2C(F)(F)F)s1 | 12 (≈ 19.6 µM) | 4.12 (≈ 6.73 µM) | 8.95 (≈ 14.6 µM) | 6.24 (≈ 10.2 µM) | 5.23 (≈ 8.54 µM)
CN(C(=O)NC(=O)c1ccc([N+](=O)[O-])cc1)c1nc(C(F)(F)F)c(C(=O)N/N=C/c2cccc(C(F)(F)F)c2)s1 | 5.42 (≈ 9.21 µM) | 1.67 (≈ 2.84 µM) | 4.73 (≈ 8.04 µM) | 4.39 (≈ 7.46 µM) | 4.12 (≈ 7 µM)
COc1ccc(/C=N/NC(=O)c2sc(N(C)C(=O)NC(=O)c3c(F)cccc3F)nc2C)cc1 |  |  | 22.7 (≈ 46.5 µM) |  | 
CN(C(=O)NC(=O)c1ccc(Cl)cc1Cl)c1nc(C(F)(F)F)c(C(=O)N/N=C/c2ccc([N+](=O)[O-])cc2)s1 | 6.44 (≈ 10.9 µM) | 2.13 (≈ 3.61 µM) | 6.85 (≈ 11.6 µM) | 6.74 (≈ 11.4 µM) | 5.12 (≈ 8.69 µM)
CN(C(=O)NC(=O)c1ccc(Cl)cc1Cl)c1nc(C(F)(F)F)c(C(=O)N/N=C/c2ccc(C(F)(F)F)cc2)s1 | 9.4 (≈ 15.4 µM) | 3.08 (≈ 5.03 µM) | 12.4 (≈ 20.3 µM) | 8.42 (≈ 13.8 µM) | 7.99 (≈ 13 µM)
CN(C(=O)NC(=O)c1c(F)cccc1F)c1nc(C(F)(F)F)c(C(=O)N/N=C/c2ccccc2C(F)(F)F)s1 | 17.9 (≈ 30.9 µM) | 16.9 (≈ 29.3 µM) | 26.1 (≈ 45 µM) | 20.4 (≈ 35.3 µM) | 19.6 (≈ 33.8 µM)
CN(C(=O)NC(=O)c1ccc(Cl)cc1Cl)c1nc(C(F)(F)F)c(C(=O)N/N=C/c2cccc(C(F)(F)F)c2)s1 | 10.5 (≈ 17.2 µM) | 6.11 (≈ 9.98 µM) | 11.2 (≈ 18.3 µM) | 10.7 (≈ 17.5 µM) | 9.6 (≈ 15.7 µM)
Cc1nc(N(C)C(=O)NC(=O)c2c(F)cccc2F)sc1C(=O)N/N=C/c1ccc(F)cc1 |  |  | > 100 |  | 
COc1cc(/C=N/NC(=O)c2sc(N(C)C(=O)NC(=O)c3c(F)cccc3F)nc2C)cc(OC)c1OC |  |  | > 100 |  | 
